# Activity calls are given as the source filed them. No cut-off for these calls is given here.
# B1: Beta-galactoside alpha-2,6-sialyltransferase 1 (Rattus norvegicus), P13721 (protein)
# chain: MIHTNLKKKFSLFILVFLLFAVICVWKKGSDYEALTLQAKEFQMPKSQEKVAMGSASQVVFSNSKQDPKEDIPILSYHRVTAKVKPQPSFQVWDKDSTYSKLNPRLLKIWRNYLNMNKYKVSYKGPGPGVKFSVEALRCHLRDHVNVSMIEATDFPFNTTEWEGYLPKENFRTKVGPWQRCAVVSSAGSLKNSQLGREIDNHDAVLRFNGAPTDNFQQDVGSKTTIRLMNSQLVTTEKRFLKDSLYTEGILIVWDPSVYHADIPKWYQKPDYNFFETYKSYRRLNPSQPFYILKPQMPWELWDIIQEISADLIQPNPPSSGMLGIIIMMTLCDQVDIYEFLPSKRKTDVCYYHQKFFDSACTMGAYHPLLFEKNMVKHLNEGTDEDIYLFGKATLSGFRNIRC
# Key:
# [1] = biological target: T1, Beta-galactoside alpha-2,6-sialyltransferase 1 (Rattus norvegicus) (UniProt P13721); assay: (§1) Kinetic parameter of sialylation by alpha-2,6-sialyltransferase
# T1 sequence (whole entry): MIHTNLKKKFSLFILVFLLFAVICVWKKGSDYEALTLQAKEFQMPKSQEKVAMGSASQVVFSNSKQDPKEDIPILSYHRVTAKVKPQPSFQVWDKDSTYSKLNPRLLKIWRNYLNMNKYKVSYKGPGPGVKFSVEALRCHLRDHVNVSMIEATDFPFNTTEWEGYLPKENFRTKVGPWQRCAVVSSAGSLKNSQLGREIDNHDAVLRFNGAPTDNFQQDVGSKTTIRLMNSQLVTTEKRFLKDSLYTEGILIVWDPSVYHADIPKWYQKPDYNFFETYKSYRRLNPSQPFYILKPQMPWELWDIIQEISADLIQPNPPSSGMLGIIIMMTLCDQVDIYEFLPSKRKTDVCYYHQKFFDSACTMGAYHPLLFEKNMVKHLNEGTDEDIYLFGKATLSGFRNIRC
# How it was run: (§2)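 Rat liver recombinant α-2,6-sialyltransferase transferring CMP-[14C]-Neu5Ac to LacNAc-based acceptors. Apparent kinetic parameters (Km, Vmax) were determined by previously reported assays. Vmax is expressed relative to unmodified LacNAc, which is set at 1.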
# [2] = tested on: Alpha-(1,3)-fucosyltransferase 6 (Homo sapiens); assay: Kinetic parameter of […] by fucosyltransferase 6 alpha 1,3
# [3] = tested on: Alpha-(1,3)-fucosyltransferase 6 (Homo sapiens); assay: Kinetic parameter of […] of compound by fucosyltransferase 6 alpha 1,3; Not active
# [4] = substrate: CNC(=O)[C@@H]1O[C@@H](OC)[C@@H](NC(C)=O)[C@@H](O)[C@@H]1O[C@@H]1O[C@@H](CO)[C@H](O)[C@H](O)C1O; assay: (§3) Apparent kinetic parameter of sialylation by alpha-2,6-sialyltransferase; conditions: Rattus norvegicus; how it was run: as §2
# [5] = substrate: COC[C@@H]1O[C@@H](OC)[C@@H](NC(C)=O)[C@@H](O)[C@@H]1O[C@@H]1O[C@@H](CO)[C@H](O)[C@H](O)[C@@H]1O; assay: as §3; conditions: Rattus norvegicus; how it was run: as §2
# [6] = substrate: COC[C@@H]1O[C@@H](OC)[C@@H](NC(C)=O)[C@@H](O)[C@@H]1O[C@@H]1O[C@@H](CO)[C@H](O)[C@H](O)[C@@H]1OC; assay: as §3; conditions: Rattus norvegicus; how it was run: as §2
# [7] = substrate: CO[C@@H]1O[C@@H](C(N)=O)[C@@H](O[C@@H]2O[C@@H](CO)[C@H](O)[C@H](O)[C@@H]2O)[C@H](O)[C@@H]1NC(C)=O; assay: as §3; conditions: Rattus norvegicus; how it was run: as §2
# [8] = substrate: CO[C@@H]1O[C@@H](CN)[C@@H](O[C@@H]2O[C@@H](CO)[C@H](O)[C@H](O)[C@@H]2O)[C@H](O)[C@@H]1NC(C)=O; assay: as §3; conditions: Rattus norvegicus; how it was run: as §2
# [9] = substrate: CO[C@@H]1O[C@@H](CNC(C)=O)[C@@H](O[C@@H]2O[C@@H](CO)[C@H](O)[C@H](O)[C@@H]2O)[C@H](O)[C@@H]1NC(C)=O; assay: as §3; conditions: Rattus norvegicus; how it was run: as §2
# [10] = substrate: CO[C@@H]1O[C@@H](CNC=O)[C@@H](O[C@@H]2O[C@@H](CO)[C@H](O)[C@H](O)[C@@H]2O)[C@H](O)[C@@H]1NC(C)=O; assay: as §3; conditions: Rattus norvegicus; how it was run: as §2
# [11] = substrate: CO[C@@H]1O[C@@H](CNC=O)[C@@H](O[C@@H]2O[C@@H](CO)[C@H](O)[C@H](O)[C@@H]2OC)[C@H](O)[C@@H]1NC(C)=O; assay: as §3; conditions: Rattus norvegicus; how it was run: as §2
# [12] = substrate: CO[C@@H]1O[C@@H](CNS(C)(=O)=O)[C@@H](O[C@@H]2O[C@@H](CO)[C@H](O)[C@H](O)[C@@H]2O)[C@H](O)[C@@H]1NC(C)=O; assay: as §3; conditions: Rattus norvegicus; how it was run: as §2
# [13] = substrate: CO[C@@H]1O[C@@H](CO)[C@@H](O[C@@H]2O[C@@H](CO)[C@H](O)[C@H](O)[C@@H]2O)[C@H](O)[C@@H]1NC(C)=O; assay: as §3; conditions: Rattus norvegicus; how it was run: as §2
# [14] = substrate: CO[C@@H]1O[C@@H](CO)[C@@H](O[C@@H]2O[C@@H](CO)[C@H](O)[C@H](O)[C@@H]2OC)[C@H](O)[C@@H]1NC(C)=O; assay: as §3; conditions: Rattus norvegicus; how it was run: as §2
# [15] = substrate: CO[C@@H]1O[C@@H](COS(C)(=O)=O)[C@@H](O[C@@H]2O[C@@H](CO)[C@H](O)[C@H](O)[C@@H]2O)[C@H](O)[C@@H]1NC(C)=O; assay: as §3; conditions: Rattus norvegicus; how it was run: as §2
# [16] = substrate: CNC(=O)[C@@H]1O[C@@H](OC)[C@@H](NC(C)=O)[C@@H](O)[C@@H]1O[C@@H]1O[C@@H](CO)[C@H](O)[C@H](O)C1O; assay: as §1; conditions: Rattus norvegicus; how it was run: as §2
# [17] = substrate: COC[C@@H]1O[C@@H](OC)[C@@H](NC(C)=O)[C@@H](O)[C@@H]1O[C@@H]1O[C@@H](CO)[C@H](O)[C@H](O)[C@@H]1O; assay: as §1; conditions: Rattus norvegicus; how it was run: as §2
# [18] = substrate: COC[C@@H]1O[C@@H](OC)[C@@H](NC(C)=O)[C@@H](O)[C@@H]1O[C@@H]1O[C@@H](CO)[C@H](O)[C@H](O)[C@@H]1OC; assay: as §1; conditions: Rattus norvegicus; how it was run: as §2
# [19] = substrate: CO[C@@H]1O[C@@H](C(N)=O)[C@@H](O[C@@H]2O[C@@H](CO)[C@H](O)[C@H](O)[C@@H]2O)[C@H](O)[C@@H]1NC(C)=O; assay: as §1; conditions: Rattus norvegicus; how it was run: as §2
# [20] = substrate: CO[C@@H]1O[C@@H](CN)[C@@H](O[C@@H]2O[C@@H](CO)[C@H](O)[C@H](O)[C@@H]2O)[C@H](O)[C@@H]1NC(C)=O; assay: as §1; conditions: Rattus norvegicus; how it was run: as §2
# [21] = substrate: CO[C@@H]1O[C@@H](CNC(C)=O)[C@@H](O[C@@H]2O[C@@H](CO)[C@H](O)[C@H](O)[C@@H]2O)[C@H](O)[C@@H]1NC(C)=O; assay: as §1; conditions: Rattus norvegicus; how it was run: as §2
# [22] = substrate: CO[C@@H]1O[C@@H](CNC=O)[C@@H](O[C@@H]2O[C@@H](CO)[C@H](O)[C@H](O)[C@@H]2O)[C@H](O)[C@@H]1NC(C)=O; assay: as §1; conditions: Rattus norvegicus; how it was run: as §2
# [23] = substrate: CO[C@@H]1O[C@@H](CNC=O)[C@@H](O[C@@H]2O[C@@H](CO)[C@H](O)[C@H](O)[C@@H]2OC)[C@H](O)[C@@H]1NC(C)=O; assay: as §1; conditions: Rattus norvegicus; how it was run: as §2
# [24] = substrate: CO[C@@H]1O[C@@H](CNS(C)(=O)=O)[C@@H](O[C@@H]2O[C@@H](CO)[C@H](O)[C@H](O)[C@@H]2O)[C@H](O)[C@@H]1NC(C)=O; assay: as §1; conditions: Rattus norvegicus; how it was run: as §2
# [25] = substrate: CO[C@@H]1O[C@@H](CO)[C@@H](O[C@@H]2O[C@@H](CO)[C@H](O)[C@H](O)[C@@H]2O)[C@H](O)[C@@H]1NC(C)=O; assay: as §1; conditions: Rattus norvegicus; how it was run: as §2
# [26] = substrate: CO[C@@H]1O[C@@H](CO)[C@@H](O[C@@H]2O[C@@H](CO)[C@H](O)[C@H](O)[C@@H]2OC)[C@H](O)[C@@H]1NC(C)=O; assay: as §1; conditions: Rattus norvegicus; how it was run: as §2
# [27] = substrate: CO[C@@H]1O[C@@H](COS(C)(=O)=O)[C@@H](O[C@@H]2O[C@@H](CO)[C@H](O)[C@H](O)[C@@H]2O)[C@H](O)[C@@H]1NC(C)=O; assay: as §1; conditions: Rattus norvegicus; how it was run: as §2
molecule,measurement,setting,value
CO[C@@H]1O[C@@H](CN)[C@@H](O[C@@H]2O[C@@H](CO)[C@H](O)[C@H](O)[C@@H]2O)[C@H](O)[C@@H]1NC(C)=O,Vmax / Km,[1],0.08
same,Vmax / Km,[2],1.5
CO[C@@H]1O[C@@H](COS(C)(=O)=O)[C@@H](O[C@@H]2O[C@@H](CO)[C@H](O)[C@H](O)[C@@H]2O)[C@H](O)[C@@H]1NC(C)=O,Vmax / Km,[1],1.3
same,Vmax / Km,[2],3.6
COC(=O)[C@@H]1O[C@@H](OC)[C@@H](NC(C)=O)[C@@H](O)[C@@H]1O[C@@H]1O[C@@H](CO)[C@H](O)[C@H](O)[C@@H]1O,Vmax / Km,[1],0.2
same,Vmax / Km,[2],1.2
CO[C@@H]1O[C@@H](CNC=O)[C@@H](O[C@@H]2O[C@@H](CO)[C@H](O)[C@H](O)[C@@H]2OC)[C@H](O)[C@@H]1NC(C)=O,Vmax / Km,[1],0.3
same,Vmax / Km,[2],9.3
COC[C@@H]1O[C@@H](OC)[C@@H](NC(C)=O)[C@@H](O)[C@@H]1O[C@@H]1O[C@@H](CO)[C@H](O)[C@H](O)[C@@H]1OC,Vmax / Km,[1],0.04
same,Vmax / Km,[2],6.7
CO[C@@H]1O[C@@H](CNC(C)=O)[C@@H](O[C@@H]2O[C@@H](CO)[C@H](O)[C@H](O)[C@@H]2O)[C@H](O)[C@@H]1NC(C)=O,Vmax / Km,[1],0.4
same,Vmax / Km,[2],6.8
CNC(=O)[C@@H]1O[C@@H](OC)[C@@H](NC(C)=O)[C@@H](O)[C@@H]1O[C@@H]1O[C@@H](CO)[C@H](O)[C@H](O)C1O (some centres undefined),Vmax / Km,[1],0.08
same,Vmax / Km,[2],0.4
CO[C@@H]1O[C@@H](C(N)=O)[C@@H](O[C@@H]2O[C@@H](CO)[C@H](O)[C@H](O)[C@@H]2O)[C@H](O)[C@@H]1NC(C)=O,Vmax / Km,[1],0.02
same,Vmax / Km,[3],inactive
CO[C@@H]1O[C@@H](CNC=O)[C@@H](O[C@@H]2O[C@@H](CO)[C@H](O)[C@H](O)[C@@H]2O)[C@H](O)[C@@H]1NC(C)=O,Vmax / Km,[1],1.5
same,Vmax / Km,[2],7.3
CO[C@@H]1O[C@@H](CO)[C@@H](O[C@@H]2O[C@@H](CO)[C@H](O)[C@H](O)[C@@H]2OC)[C@H](O)[C@@H]1NC(C)=O,Vmax / Km,[1],0.2
same,Vmax / Km,[2],3.1
COC[C@@H]1O[C@@H](OC)[C@@H](NC(C)=O)[C@@H](O)[C@@H]1O[C@@H]1O[C@@H](CO)[C@H](O)[C@H](O)[C@@H]1O,Vmax / Km,[1],0.2
same,Vmax / Km,[2],4.5
CO[C@@H]1O[C@@H](CO)[C@@H](O[C@@H]2O[C@@H](CO)[C@H](O)[C@H](O)[C@@H]2O)[C@H](O)[C@@H]1NC(C)=O,Vmax / Km,[1],0.6
CO[C@@H]1O[C@@H](CNS(C)(=O)=O)[C@@H](O[C@@H]2O[C@@H](CO)[C@H](O)[C@H](O)[C@@H]2O)[C@H](O)[C@@H]1NC(C)=O,Vmax / Km,[1],0.9
same,Vmax / Km,[2],8.7
B1,Km,[4],2400 µM
same,Km,[5],4300 µM
same,Km,[6],11200 µM
same,Km,[7],> 10000 µM
same,Km,[8],5800 µM
same,Km,[9],1400 µM
same,Km,[10],1100 µM
same,Km,[11],3100 µM
same,Km,[12],800 µM
same,Km,[13],1700 µM
same,Km,[14],4100 µM
same,Km,[15],700 µM
same,Vmax,[16],0.2
same,Vmax,[17],0.8
same,Vmax,[18],0.5
same,Vmax,[19],< 0.2
same,Vmax,[20],0.5
same,Vmax,[21],0.6
same,Vmax,[22],1.6
same,Vmax,[23],1
same,Vmax,[24],0.7
same,Vmax,[25],1
same,Vmax,[26],0.8
same,Vmax,[27],0.9

# Reference: ChEMBL document CHEMBL1147557, “Glycosyltransferase activity can be selectively modulated by chemical modifications of acceptor substrates” (Bioorg Med Chem Lett, 2004)
